Measured values reported in ChEMBL document CHEMBL1132559 (J Med Chem, 1999).

Columns and labels:
[1] = molecular target: 5-hydroxytryptamine receptor 2A (Rattus norvegicus) (UniProt P14842); assay: Displacement of [3H]ketanserin from rat cortical membrane 5-hydroxytryptamine 2A receptor at 10e-7 M
In short: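 Single-concentration screen at 10^-7 M: displacement of [3H]ketanserin (1.0 nM) from rat cortical membranes, methysergide as reference. Reported as % inhibition versus binding with no drug, mean of duplicate tubes in one experiment. Checked against a verification screen.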

[2] = molecular target: D(2) dopamine receptor (Rattus norvegicus) (UniProt P61169); assay: Displacement of [3H]sulpiride from rat striatal membrane Dopamine receptor D2 at 10e-7 M
In short: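 Single-concentration screen at 10^-7 M: displacement of [3H]sulpiride (3.0 nM) from rat striatal membranes, sulpiride as reference. Reported as % inhibition versus binding with no drug, mean of duplicate tubes in one experiment.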

[3] = test system: Serotonin transporter (Rattus norvegicus); assay: Displacement of [3H]-citalopram from rat forebrain membrane serotonin transporter at 10e-7 M
[4] = molecular target: Histamine H1 receptor (Bos taurus) (UniProt P30546); assay: Inhibition of [3H]pyrilamine binding to Histamine H1 receptor of bovine cerebellar membrane at 10e-7 M
In short: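 Single-concentration screen at 10^-7 M: displacement of [3H]pyrilamine (2.0 nM) from bovine cerebellar membranes, triprolidine as reference. Reported as % inhibition versus binding with no drug, mean of duplicate tubes in one experiment.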

[5] = molecular target: Norepinephrine transporter (Rattus norvegicus) (UniProt Q9WTR4); assay: Inhibition of [3H]desmethylimipramine binding to […] of rat cortical membrane at 10e-7 M
In short: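 Single-concentration screen at 10^-7 M: displacement of [3H]desmethylimipramine (3.0 nM) from rat cortical membranes, desipramine as reference. Reported as % inhibition versus binding with no drug, mean of duplicate tubes in one experiment.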

[6] = test system: Sigma non-opioid intracellular receptor 1 (Sus scrofa); assay: Inhibition of [3H](+)-pentazocine binding to Sigma opioid receptor type 1 of pig brain membranes at 10e-7 M
[7] = molecular target: Adrenergic receptor alpha-1 (Rattus norvegicus) (UniProt P15823+P23944+P43140); assay: Displacement of [3H]prazosin from Alpha-1 adrenergic receptor of rat cortical membrane at 10e-7 M
In short: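 Single-concentration screen at 10^-7 M: displacement of [3H]prazosin (0.5 nM) from rat cortical membranes, prazosin as reference. Reported as % inhibition versus binding with no drug, mean of duplicate tubes in one experiment. Checked against a verification screen.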

[8] = molecular target: T1, Adrenergic receptor alpha-1 (Rattus norvegicus, UniProt P15823+P23944+P43140); assay: Compound was tested for the inhibition of [3H]-prazosin binding to Alpha-1 adrenergic receptor; type: protein assay
T1 sequence (P15823 whole entry): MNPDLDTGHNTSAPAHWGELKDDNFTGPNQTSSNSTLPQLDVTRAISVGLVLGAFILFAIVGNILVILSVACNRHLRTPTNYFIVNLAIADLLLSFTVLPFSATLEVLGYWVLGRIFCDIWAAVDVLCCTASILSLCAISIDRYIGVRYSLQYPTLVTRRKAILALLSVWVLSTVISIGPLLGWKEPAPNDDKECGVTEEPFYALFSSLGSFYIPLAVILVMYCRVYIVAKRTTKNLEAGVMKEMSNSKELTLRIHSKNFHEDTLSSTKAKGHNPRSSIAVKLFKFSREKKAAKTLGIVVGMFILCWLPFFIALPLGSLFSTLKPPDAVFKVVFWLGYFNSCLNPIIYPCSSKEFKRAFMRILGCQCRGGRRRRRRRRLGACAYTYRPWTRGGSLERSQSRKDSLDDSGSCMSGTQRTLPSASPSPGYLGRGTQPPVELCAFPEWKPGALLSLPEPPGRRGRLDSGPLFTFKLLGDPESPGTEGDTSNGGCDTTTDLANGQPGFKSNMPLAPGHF
T1 sequence (P23944 whole entry): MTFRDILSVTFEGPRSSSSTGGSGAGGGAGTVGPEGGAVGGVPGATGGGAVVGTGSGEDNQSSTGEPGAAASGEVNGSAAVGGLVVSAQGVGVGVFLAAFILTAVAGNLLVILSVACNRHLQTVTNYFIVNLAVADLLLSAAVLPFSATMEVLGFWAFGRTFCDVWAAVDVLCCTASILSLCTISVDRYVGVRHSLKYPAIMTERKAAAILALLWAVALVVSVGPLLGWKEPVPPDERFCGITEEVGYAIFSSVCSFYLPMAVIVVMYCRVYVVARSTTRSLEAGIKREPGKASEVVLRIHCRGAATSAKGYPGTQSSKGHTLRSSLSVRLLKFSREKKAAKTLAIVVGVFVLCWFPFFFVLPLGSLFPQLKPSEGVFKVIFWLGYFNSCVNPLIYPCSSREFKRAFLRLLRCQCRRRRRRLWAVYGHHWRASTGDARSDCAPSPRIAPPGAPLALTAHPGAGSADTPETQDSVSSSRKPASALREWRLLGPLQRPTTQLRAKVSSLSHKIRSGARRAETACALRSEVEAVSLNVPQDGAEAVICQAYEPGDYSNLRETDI
T1 sequence (P43140 whole entry): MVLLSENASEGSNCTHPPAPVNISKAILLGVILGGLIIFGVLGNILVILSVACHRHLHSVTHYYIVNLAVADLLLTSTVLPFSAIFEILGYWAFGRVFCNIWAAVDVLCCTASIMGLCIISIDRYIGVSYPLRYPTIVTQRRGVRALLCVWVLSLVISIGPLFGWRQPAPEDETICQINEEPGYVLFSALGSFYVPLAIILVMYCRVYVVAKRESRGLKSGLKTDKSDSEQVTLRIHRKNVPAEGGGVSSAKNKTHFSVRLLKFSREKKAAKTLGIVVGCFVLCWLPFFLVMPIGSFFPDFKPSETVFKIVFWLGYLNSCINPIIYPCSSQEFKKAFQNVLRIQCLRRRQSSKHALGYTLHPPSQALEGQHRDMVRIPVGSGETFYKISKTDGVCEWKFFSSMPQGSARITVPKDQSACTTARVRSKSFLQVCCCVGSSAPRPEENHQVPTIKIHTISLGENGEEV
In short: (§1)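 Radioligand displacement on rat cortical membranes using [3H]prazosin (0.5 nM), with prazosin as the reference compound. IC50 derived from six test concentrations, each in triplicate, in one experiment. Run at an external screening laboratory.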

[9] = molecular target: T2, 5-hydroxytryptamine receptor 2A (Rattus norvegicus, UniProt P14842); assay: Compound was tested for the inhibition of [3H]ketanserin binding to 5-hydroxytryptamine 2A receptor
In short: (§2)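 Radioligand displacement on rat cortical membranes using [3H]ketanserin (1.0 nM), with methysergide as the reference compound. IC50 derived from six test concentrations, each in triplicate, in one experiment. Run at an external screening laboratory.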

[10] = molecular target: T2, 5-hydroxytryptamine receptor 2A; assay: Compound was tested for it's binding affinity towards 5-hydroxytryptamine 2A receptor; in short: as §2
Rattus norvegicus [11] = species: Rattus norvegicus; assay: In vitro functional activity (pA2) by using isolated rat vas deferens smooth muscle preparation (on adrenergic system); conditions: Muscle tissue, read-out: pA2 (converted)
In short: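 Vas deferens from male Sprague–Dawley rats (200-300 g), 3-4 preparations, isometric contraction recorded. Cumulative L-noradrenaline concentration-response curves built stepwise once each response was steady.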

Rattus norvegicus [12] = species: Rattus norvegicus; assay: In vitro functional activity (pA2) by using isolated rat aorta smooth muscle preparation (on serotonergic system); conditions: Muscle tissue, read-out: pA2 (converted)
In short: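 Aorta strips from male Sprague–Dawley rats (200-300 g), 3-7 preparations, isometric contraction recorded. Cumulative serotonin concentration-response curves built stepwise once each response was steady.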

[13] = molecular target: T1, Adrenergic receptor alpha-1; assay: Compound was tested for it's binding affinity towards Alpha-1 adrenergic receptor; type: protein assay; in short: as §1
[14] = molecular target: T1, Adrenergic receptor alpha-1; assay: Compound was tested for it's binding affinity towards alpha-1 adrenergic receptor; type: protein assay; in short: as §1

D(2) dopamine receptor (Rattus norvegicus), sequence (P61169 whole entry): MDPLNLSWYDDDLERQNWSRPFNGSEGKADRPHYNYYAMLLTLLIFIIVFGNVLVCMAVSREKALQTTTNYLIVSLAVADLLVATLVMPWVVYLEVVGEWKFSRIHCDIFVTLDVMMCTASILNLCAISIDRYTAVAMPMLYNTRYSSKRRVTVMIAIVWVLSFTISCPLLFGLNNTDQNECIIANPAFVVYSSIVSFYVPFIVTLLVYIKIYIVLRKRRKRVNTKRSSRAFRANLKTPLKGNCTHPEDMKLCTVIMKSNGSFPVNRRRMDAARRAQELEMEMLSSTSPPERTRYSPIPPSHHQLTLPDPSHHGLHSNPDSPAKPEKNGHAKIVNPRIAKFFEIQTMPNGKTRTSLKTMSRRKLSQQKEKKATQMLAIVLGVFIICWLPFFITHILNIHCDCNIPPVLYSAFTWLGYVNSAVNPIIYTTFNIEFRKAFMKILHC
T2 sequence (P14842 whole entry): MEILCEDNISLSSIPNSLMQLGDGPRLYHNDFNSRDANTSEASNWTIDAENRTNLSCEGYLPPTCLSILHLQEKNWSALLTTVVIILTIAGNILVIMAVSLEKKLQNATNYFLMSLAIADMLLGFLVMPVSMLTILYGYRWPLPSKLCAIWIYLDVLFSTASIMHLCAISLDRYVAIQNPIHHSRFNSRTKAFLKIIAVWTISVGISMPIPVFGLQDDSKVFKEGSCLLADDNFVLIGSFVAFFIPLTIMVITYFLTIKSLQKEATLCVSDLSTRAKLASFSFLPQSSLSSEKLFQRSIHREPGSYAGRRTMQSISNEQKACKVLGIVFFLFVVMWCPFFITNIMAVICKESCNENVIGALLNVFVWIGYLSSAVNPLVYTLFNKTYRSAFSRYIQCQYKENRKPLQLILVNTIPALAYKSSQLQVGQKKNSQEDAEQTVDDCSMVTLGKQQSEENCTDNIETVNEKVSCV
5-hydroxytryptamine receptor 2A (Rattus norvegicus), sequence (P14842 whole entry): as above
Histamine H1 receptor (Bos taurus), sequence (P30546 whole entry): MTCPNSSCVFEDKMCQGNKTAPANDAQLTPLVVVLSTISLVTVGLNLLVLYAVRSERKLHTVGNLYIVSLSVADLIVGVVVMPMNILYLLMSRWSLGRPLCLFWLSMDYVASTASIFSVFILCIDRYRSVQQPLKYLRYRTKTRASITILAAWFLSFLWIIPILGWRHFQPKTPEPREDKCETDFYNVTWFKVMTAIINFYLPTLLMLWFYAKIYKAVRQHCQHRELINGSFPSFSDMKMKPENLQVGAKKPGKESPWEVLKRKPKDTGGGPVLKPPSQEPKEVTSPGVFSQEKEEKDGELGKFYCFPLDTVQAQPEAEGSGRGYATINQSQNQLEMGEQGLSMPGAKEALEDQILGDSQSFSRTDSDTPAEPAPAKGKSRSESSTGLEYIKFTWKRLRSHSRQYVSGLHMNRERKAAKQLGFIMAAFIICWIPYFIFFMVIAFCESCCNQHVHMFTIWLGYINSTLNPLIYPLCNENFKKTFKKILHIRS
Norepinephrine transporter (Rattus norvegicus), sequence (Q9WTR4 as listed by the source): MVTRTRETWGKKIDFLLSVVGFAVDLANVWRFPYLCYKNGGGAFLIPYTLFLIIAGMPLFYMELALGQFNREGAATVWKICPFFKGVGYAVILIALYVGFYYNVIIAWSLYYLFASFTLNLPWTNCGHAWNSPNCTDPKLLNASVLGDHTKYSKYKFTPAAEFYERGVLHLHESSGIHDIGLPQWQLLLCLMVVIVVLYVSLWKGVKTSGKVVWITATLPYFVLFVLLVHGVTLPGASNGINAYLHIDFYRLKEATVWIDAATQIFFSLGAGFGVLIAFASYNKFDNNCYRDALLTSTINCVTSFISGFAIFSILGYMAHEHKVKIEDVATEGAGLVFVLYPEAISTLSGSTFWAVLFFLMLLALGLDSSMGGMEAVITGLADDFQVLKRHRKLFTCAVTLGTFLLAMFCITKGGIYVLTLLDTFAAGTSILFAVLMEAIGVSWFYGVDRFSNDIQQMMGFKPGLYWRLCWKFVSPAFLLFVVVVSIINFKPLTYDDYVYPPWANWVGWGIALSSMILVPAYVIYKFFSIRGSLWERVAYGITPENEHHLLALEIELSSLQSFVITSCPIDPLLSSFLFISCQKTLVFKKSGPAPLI

SMILES	inhibition [1] [%]	inhibition [2] [%]	inhibition [3] [%]	inhibition [4] [%]	inhibition [5] [%]	inhibition [6] [%]	inhibition [7] [%]	IC50 [8] [µM]	IC50 [9] [µM]	IC50 [10] [µM]	IC50 [13] [µM]	IC50 [14] [µM]	Kb (Rattus norvegicus [11]) [µM]	Kb (Rattus norvegicus [12]) [µM]
CN(CCCn1nc2ccccn2c1=O)CCNc1cccc(Cl)c1	0	2	15	0	4	30	10							
CC1CN(c2cccc(Cl)c2)CCN1CCCn1nc2ccccn2c1=O (centres undefined)	69	8	45	13	2	43	37	0.471	0.031					
CN(CCNCCCn1nc2ccccn2c1=O)c1cccc(Cl)c1	0	4	23	0	0	65	12							
CCC1CN(c2cccc(Cl)c2)CCN1CCCn1nc2ccccn2c1=O (centres undefined)	60	10	20	14	0	43	44	0.493	0.169					
CC1CN(CCCn2nc3ccccn3c2=O)C(C)(C)CN1c1cccc(Cl)c1 (centres undefined)	40	3	38	9	0	81	11							
CC1C(=O)N(c2cccc(Cl)c2)CCN1CCCn1nc2ccccn2c1=O (centres undefined)	0	4	0	4	0	9	2							
CC(CN1CCN(c2cccc(Cl)c2)C(C)C1)Cn1nc2ccccn2c1=O (centres undefined)	20	0	6	12	0	65	7							
O=c1n(CCCNCCNc2cccc(Cl)c2)nc2ccccn12	4	3	10	0	0	29	8							

Now from value to compound, other results behind:

inhibition [1] [%]	inhibition [2] [%]	inhibition [3] [%]	inhibition [4] [%]	inhibition [5] [%]	inhibition [6] [%]	inhibition [7] [%]	IC50 [8] [µM]	IC50 [9] [µM]	IC50 [10] [µM]	IC50 [13] [µM]	IC50 [14] [µM]	SMILES	Kb (Rattus norvegicus [11]) [µM]	Kb (Rattus norvegicus [12]) [µM]
52	3	4	7	0	34	27	0.531	0.094				CC(CN1CCN(c2cccc(Cl)c2)CC1)Cn1nc2ccccn2c1=O (centres undefined)		
									0.234	0.533		C[C@@H]1CN(c2cccc(Cl)c2)CCN1CCCn1nc2ccccn2c1=O	0.158	0.0126
65	2	63	31	0	58	26	0.627	0.017				CC(CCn1nc2ccccn2c1=O)N1CCN(c2cccc(Cl)c2)CC1 (centres undefined)		
									0.0254		0.981	C[C@H]1CN(c2cccc(Cl)c2)CCN1CCCn1nc2ccccn2c1=O	3.98	0.00316
78	12		5	0								O=c1n(CCCN2CCN(c3cccc(Cl)c3)CC2)nc2ccccn12		
5	0	2	2	0	12	5						O=C1CN(CCCn2nc3ccccn3c2=O)CCN1c1cccc(Cl)c1		
34	0	15	7	0	68	25						CC1CN(CCCn2nc3ccccn3c2=O)CCN1c1cccc(Cl)c1 (centres undefined)		
